The test system of test [1] is MT2. The test is described as follows: Anti-HIV activity based on inhibition of HIV-1 induced cytopathogenicity in MT-2 cells. The format is functional, cell-based. As to conditions: Homo sapiens. In short, it runs like this:
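IC50 from inhibition of HIV-induced cytopathic effect in MT-2 cells. Values with SD are means of at least three independent experiments; values without SD come from a single experiment.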
On the technique in general: Damage to the host cells serves as the signal in cytopathic effect assays.

In test [2] the test system is MT2. In words: Cytotoxicity based on reduction of the viability of mock-infected MT-2 cells. In kind it is functional. As to conditions: Homo sapiens. In outline: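 CC50 taken as the concentration reducing the viability of mock-infected (uninfected) MT-2 cells. Values with SD are means of at least three independent experiments; values without SD come from a single experiment.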

For test [3], the system named is Human immunodeficiency virus. The test is described as follows: Inhibitory activity against wild type strain,HIV104pre. In kind it is functional, organism-based. Particulars: Human immunodeficiency virus 1. In outline: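 Activity against the wild-type strain HIV104pre was read as inhibition of HIV p24 antigen expression in peripheral blood mononuclear cells (PBMC).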

The subject of test [4] is Human immunodeficiency virus 1. In words: Anti-HIV activity against multidrug resistant HIV TM strain by inhibition of HIV p24 antigen expression in peripheral blood mononuclear cells(PBMC). The format is functional, organism-based. In outline: (§1)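 Read-out was HIV p24 antigen expression in peripheral blood mononuclear cells infected with multidrug-resistant HIV-1. Values with standard deviation are means of at least three experiments, and values without one come from a single experiment. Wild-type strain HIV104pre was the reference. Protease amino acid substitutions of each strain were characterised.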

For test [5], the system named is Human immunodeficiency virus 1. The test is described as follows: Anti-HIV activity against multidrug resistant HIV MM strain by inhibition of HIV p24 antigen expression in peripheral blood mononuclear cells(PBMC). The format is functional, organism-based. In short, it runs like this:
as §1

Test [6] concerns Human immunodeficiency virus 1. The test is described as follows: Anti-HIV activity against multidrug resistant HIV JSL strain by inhibition of HIV p24 antigen expression in peripheral blood mononuclear cells(PBMC). The format is functional, organism-based. In short, it runs like this: as §1
Test [7] can be described thus: Selectivity index was determined as ratio of reduction of the viability of mock-infected MT-2 cells/inhibition of HIV-1 induced cytopathogenicity in MT-2 cells. The format is functional, MT2.
For test [8], the target named is Human immunodeficiency virus type 1 protease (Human immunodeficiency virus 1, UniProt Q72874). The test is described as follows: Inhibitory activity against HIV-1 protease. In outline:
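Ki against HIV-1 protease. Enzyme reaction rate was obtained by SELDI-MS quantitation of the remaining parent peptide substrate.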

The values below come from ChEMBL document CHEMBL1144922 (J Med Chem, 2003).

The structures appear in SMILES notation.

Usually IC50 stands for the concentration that inhibits the measured activity by half. A word on the CC50: it is the concentration giving 50% cytotoxicity. As usually defined, the Ki is the dissociation constant of the complex between target and ligand, obtained from inhibition or displacement.

On to `CC(C)(C)NC(=O)[C@@H]1C[C@@H]2CCCC[C@@H]2CN1C[C@@H](O)[C@H](Cc1ccccc1)NC(=O)[C@H](CC(N)=O)NC(=O)c1ccc2ccccc2n1`, for which the IC50 amounted to 17 nM with MT2 [1] and 19 nM in test [3]. Also, in the test with MT2 [2], the cytotoxic concentration (CC50) worked out at 11000 nM.

As to `CC(C)CN(C[C@@H](O)[C@H](Cc1ccccc1)NC(=O)O[C@H]1CCOC1)S(=O)(=O)c1ccc(N)cc1`, the IC50 with MT2 [1] was determined as 36 nM; in test [4] it was 480 nM; in test [3], 20 nM; in test [5], 530 nM; in test [6], 800 nM. In addition, the CC50 in the test with MT2 [2] is over 100000 nM.

As to `CC(C)CN(C[C@H](O)[C@@H](/C=C/[C@@H](C[S+]([O-])c1ccc2ccccc2c1)NS(C)(=O)=O)Cc1ccccc1)S(=O)(=O)c1ccc(N)cc1` (some centres not stated), the IC50 in the test with MT2 [1] was over 1000 nM.

Take `CC(C)CN(C[C@@H](O)[C@H](Cc1ccccc1)NC(=O)[C@@H](C[S+]([O-])c1ccc2ccccc2c1)NS(C)(=O)=O)S(=O)(=O)c1ccc(N)cc1` (some centres not stated): in test [7], the SI was 500. The IC50 in the test on MT2 [1] turned out to be 66 nM; in test [4], 43 nM; in test [3], 31 nM; in test [5], 36 nM; in test [6] it was 25 nM. For the same compound, the CC50 in the test with MT2 [2] was 33000 nM. The Ki in test [8] worked out at 0.1 nM.

As to `CC(C)(C)NC(=O)[C@@H]1C[C@@H]2CCCC[C@@H]2CN1CC(O)[C@@H](/C=C/[C@@H](C[S+]([O-])c1ccc2ccccc2c1)NS(C)(=O)=O)Cc1ccccc1` (some centres not stated), the IC50 with MT2 [1] was over 1000 nM.

For the compound `CC(C)(C)NC(=O)[C@@H]1C[C@@H]2CCCC[C@@H]2CN1C[C@@H](O)[C@H](Cc1ccccc1)NC(=O)[C@@H](C[S+]([O-])c1ccc2ccccc2c1)NS(C)(=O)=O` (some centres not stated), the SI in test [7] came to 410. The IC50 came to 9.5 nM in the test with MT2 [1]; 34 nM in test [4]; 15 nM in test [3]; 32 nM in test [5]; 220 nM in test [6]. For the same compound, it took 3900 nM to reach half-maximal cytotoxicity in the test on MT2 [2] (CC50). The same compound yielded a Ki in test [8] of 0.12 nM.

In turn, `CC(C)(C)NC(=O)[C@@H]1C[C@@H]2CCCC[C@@H]2CN1CC(O)[C@@H](/C=C/[C@@H](CS(=O)(=O)c1ccc2ccccc2c1)NS(C)(=O)=O)Cc1ccccc1` (some centres not stated) returned an IC50 in the test on MT2 [1] of over 1000 nM.

With `CC(C)CN(C[C@@H](O)[C@@H](/C=C/[C@@H](C[S+]([O-])c1ccc2ccccc2c1)NS(C)(=O)=O)Cc1ccccc1)S(=O)(=O)c1ccc(N)cc1` (some centres not stated), the SI in test [7] is given as 58. The IC50 in the test with MT2 [1] was 160 nM; in test [4], over 1000 nM; in test [3], 180 nM; in test [5], 520 nM; in test [6], 340 nM. For the same compound, in the test on MT2 [2], the CC50 turned out to be 8000 nM. In test [8], this compound gave a Ki of 0.38 nM.

As to `Cc1cn([C@H]2C[C@H](N=[N+]=[N-])[C@@H](CO)O2)c(=O)[nH]c1=O` [ZIDOVUDINE], the IC50 was found to be 27 nM in the test on MT2 [1]; 43 nM in test [4]; 2.5 nM in test [3]; 37 nM in test [5]; 64 nM in test [6]. The same compound returned a half-maximal cytotoxic concentration (CC50) in the test with MT2 [2] of over 100000 nM.
